The target in test [1] is T1, Pellino1 FHA domain (amino acids 2–287) (Mus musculus, UniProt Q8C669).
T1 sequence (Q8C669 2-287): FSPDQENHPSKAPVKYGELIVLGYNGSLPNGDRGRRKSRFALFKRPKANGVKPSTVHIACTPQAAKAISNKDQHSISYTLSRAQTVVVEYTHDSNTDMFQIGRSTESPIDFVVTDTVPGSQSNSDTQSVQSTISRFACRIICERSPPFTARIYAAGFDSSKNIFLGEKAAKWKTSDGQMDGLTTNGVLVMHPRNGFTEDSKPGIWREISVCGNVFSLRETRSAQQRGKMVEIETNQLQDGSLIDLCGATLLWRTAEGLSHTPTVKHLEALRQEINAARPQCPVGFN
The test is described as follows: Fluorescence polarization peptide binding assay, Pellino1 FHA domain. To be noted: ratio of KD values. The method in brief: (§1)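 His6-tagged FHA domains were expressed in E. coli BL21(DE3) pLys. The tag was removed with TEV during dialysis (4 °C for Pellino1, 22 °C for Pellino3a/3b), then cation exchange (pH 6 Pellino1/3b, pH 5.5 Pellino3a) and gel filtration. 50 nM N-terminally fluorescein-labelled phosphopeptide was titrated with 0–190 μM domain in PBS pH 7.4 at 25 °C. Baseline-corrected polarization was fit to a simple isotherm; mean KD from ≥3 experiments, expressed relative to pT141+3Y KD.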

The target of test [2] is T2, Pellino2 FHA domain (amino acids 15–275 of Pellino2) (Homo sapiens, UniProt Q9HAT8).
T2 sequence (Q9HAT8 15-275): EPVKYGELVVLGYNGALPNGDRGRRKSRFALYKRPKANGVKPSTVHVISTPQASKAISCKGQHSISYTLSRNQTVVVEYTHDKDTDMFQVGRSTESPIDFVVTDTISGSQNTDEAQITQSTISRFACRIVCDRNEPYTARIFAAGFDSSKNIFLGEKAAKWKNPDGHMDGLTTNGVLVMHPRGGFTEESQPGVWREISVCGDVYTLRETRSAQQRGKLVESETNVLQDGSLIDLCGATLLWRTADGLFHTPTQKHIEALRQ
The test is described as follows: Fluorescence polarization peptide binding assay, Pellino2 FHA domain. To be noted: for fold change in KD relative to pT141+3Y (preference for the pTxxY motif): binding weaker than for pT141+3Y, Figure 4A.

Test [3] deals with T3, Pellino3b FHA domain (amino acids 2–304) (Homo sapiens, UniProt Q8N2H9).
T3 sequence (Q8N2H9 2-304 isoform Q8N2H9-2): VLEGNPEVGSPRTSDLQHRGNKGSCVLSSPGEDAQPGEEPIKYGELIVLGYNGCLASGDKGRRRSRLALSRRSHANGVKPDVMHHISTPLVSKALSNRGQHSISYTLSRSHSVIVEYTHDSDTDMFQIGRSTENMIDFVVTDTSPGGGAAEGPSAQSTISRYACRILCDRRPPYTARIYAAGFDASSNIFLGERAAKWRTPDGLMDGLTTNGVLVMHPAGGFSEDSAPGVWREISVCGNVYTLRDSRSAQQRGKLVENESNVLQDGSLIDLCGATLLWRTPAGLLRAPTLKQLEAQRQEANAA
Kind of test: Fluorescence polarization peptide binding assay, Pellino3b FHA domain. To be noted: ratio of KD values. In a few lines:
as §1

Test [4] has as its target T4, Pellino3a FHA domain (amino acids 40–305) (Homo sapiens, UniProt Q8N2H9).
T4 sequence (Q8N2H9 40-305): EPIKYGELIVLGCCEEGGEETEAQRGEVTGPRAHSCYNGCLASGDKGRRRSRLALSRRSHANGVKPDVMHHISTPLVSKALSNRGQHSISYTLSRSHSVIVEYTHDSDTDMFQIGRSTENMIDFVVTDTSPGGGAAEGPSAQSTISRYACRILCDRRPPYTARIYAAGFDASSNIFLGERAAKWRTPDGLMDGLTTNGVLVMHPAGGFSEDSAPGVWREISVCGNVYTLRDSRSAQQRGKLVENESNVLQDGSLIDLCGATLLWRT
The test is described as follows: Fluorescence polarization peptide binding assay, Pellino3a FHA domain. To be noted: ratio of KD values. The method in brief: as §1

Test [5] concerns the target Pellino2 (UniProt Q9HAT8). The test is described as follows: GST pull-down from lysate, Xpress and pT blots. To be noted: reference: wild-type IRAK1-197; sites T141.
Test [6] concerns the target Pellino2 FHA domain, 15-275 (UniProt Q9HAT8). Kind of test: fluorescence polarization titration. Conditions: reference: pT141+3S peptide (native S144); sites S144.
The target in test [7] is IRAK1pT141 peptide (amino acids 137–145 of IRAK1 with phosphothreonine at 141) (human) (UniProt P51617). The test is described as follows: fluorescence polarisation.
Chain of IRAK1pT141 peptide (amino acids 137–145 of IRAK1 with phosphothreonine at 141) (human) (P51617 whole entry, looked up, the tested form may be a part): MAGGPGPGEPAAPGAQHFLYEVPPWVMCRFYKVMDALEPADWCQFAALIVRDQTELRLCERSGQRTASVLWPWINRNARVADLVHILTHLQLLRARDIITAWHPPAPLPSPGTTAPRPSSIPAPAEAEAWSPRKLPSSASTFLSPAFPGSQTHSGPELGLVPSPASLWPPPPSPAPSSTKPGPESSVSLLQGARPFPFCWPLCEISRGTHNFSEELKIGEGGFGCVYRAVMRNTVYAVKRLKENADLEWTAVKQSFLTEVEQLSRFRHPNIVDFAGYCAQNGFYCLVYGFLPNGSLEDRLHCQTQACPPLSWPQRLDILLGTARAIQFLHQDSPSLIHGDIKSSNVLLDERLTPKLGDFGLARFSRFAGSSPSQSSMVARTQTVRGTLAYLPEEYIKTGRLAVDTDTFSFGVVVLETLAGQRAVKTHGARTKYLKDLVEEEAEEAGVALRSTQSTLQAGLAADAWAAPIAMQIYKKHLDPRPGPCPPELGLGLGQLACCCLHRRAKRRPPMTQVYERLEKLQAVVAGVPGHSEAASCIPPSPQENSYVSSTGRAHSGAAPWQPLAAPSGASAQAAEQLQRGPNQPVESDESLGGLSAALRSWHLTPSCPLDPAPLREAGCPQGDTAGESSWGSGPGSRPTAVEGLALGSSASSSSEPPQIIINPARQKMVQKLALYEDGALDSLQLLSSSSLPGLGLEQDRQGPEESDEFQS
Test [8] concerns the target T5, Pellino3b FHA domain (amino acids 2–304) (human, UniProt Q8N2H9-2 2-304).
T5 sequence (looked up): T3 sequence (Q8N2H9 2-304 isoform Q8N2H9-2)
Kind of test: fluorescence polarisation.

Test [9] addresses T6, Pellino1 FHA domain (amino acids 2–287, mouse) (mouse, UniProt Q8C669 2-287).
T6 sequence (looked up): T1 sequence (Q8C669 2-287)
The test is described as follows: fluorescence polarisation.

The target of test [10] is scrambled version of the pT141 peptide. The test is described as follows: fluorescence polarisation.
The target in test [11] is T7, Pellino2 FHA domain (amino acids 15–275 of Pellino2) (human, UniProt Q9HAT8 15-275).
T7 sequence (looked up): T2 sequence (Q9HAT8 15-275)
The test is described as follows: fluorescence polarisation.

Square brackets hold non-standard residues; d marks the D form. Peptide text beside a SMILES is read from it. pT = C[C@@H](OP(=O)(O)O)[C@H](N)C(=O)O

The results in this text go back to article PMC4201300 (Biochemistry, 2014).

Chain of Pellino2 FHA domain, 15-275 (Q9HAT8 whole entry, looked up, the tested form may be a part): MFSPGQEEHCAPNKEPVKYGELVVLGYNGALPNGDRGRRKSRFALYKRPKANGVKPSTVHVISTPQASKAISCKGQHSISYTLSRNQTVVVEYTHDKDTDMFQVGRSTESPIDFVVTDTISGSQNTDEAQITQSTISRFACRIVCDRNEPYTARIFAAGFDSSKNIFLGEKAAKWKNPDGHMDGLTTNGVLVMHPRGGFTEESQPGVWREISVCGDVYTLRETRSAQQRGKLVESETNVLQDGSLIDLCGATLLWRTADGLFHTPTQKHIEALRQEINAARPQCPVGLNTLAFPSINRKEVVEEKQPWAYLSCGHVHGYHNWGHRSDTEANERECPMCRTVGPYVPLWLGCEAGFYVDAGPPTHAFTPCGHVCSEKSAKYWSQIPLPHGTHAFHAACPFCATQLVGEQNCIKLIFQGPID

Turning to `CC(C)C[C@H](NC(=O)[C@H](Cc1ccccc1)NC(=O)[C@@H](NC(=O)[C@H](CO)NC(=O)[C@H](CO)NC(=O)[C@H](C)NC(=O)[C@H](CO)NC(=O)[C@@H](N)Cc1ccc(O)cc1)[C@@H](C)OP(=O)(O)O)C(=O)N[C@@H](CC(=O)O)C(=O)N1CCC[C@H]1C(N)=O` [IRAK1pT141+3D] (H-YSASS[pT]FLDP-NH2; N-terminus assumed), the “times weaker binding than for the pT141+3Y peptide” value in test [1], in [3] and in [4] was “at least 13 times” each time. Moreover, the “fold change in KD relative to pT141+3Y (preference for the pTxxY motif)” value in test [2] is on record as 23 fold.

Take `CC[C@H](C)[C@H](NC(=O)[C@H](CC(C)C)NC(=O)[C@H](Cc1ccccc1)NC(=O)[C@@H](NC(=O)[C@H](CO)NC(=O)[C@H](CO)NC(=O)[C@H](C)NC(=O)[C@H](CO)NC(=O)[C@@H](N)Cc1ccc(O)cc1)[C@@H](C)OP(=O)(O)O)C(=O)N1CCC[C@H]1C(N)=O` [IRAK1pT141+3I] (H-YSASS[pT]FLIP-NH2; N-terminus assumed): in [2], the “fold change in KD relative to pT141+3Y (preference for the pTxxY motif)” value is given as 12 fold.

Take `CC(C)C[C@H](NC(=O)[C@H](Cc1ccccc1)NC(=O)[C@@H](NC(=O)[C@H](CO)NC(=O)[C@H](CO)NC(=O)[C@H](C)NC(=O)[C@H](CO)NC(=O)[C@@H](N)Cc1ccc(O)cc1)[C@@H](C)OP(=O)(O)O)C(=O)N[C@@H](Cc1ccc(O)cc1)C(=O)N1CCC[C@H]1C(N)=O` [IRAK1pT141+3Y] (H-YSASS[pT]FLYP-NH2; N-terminus assumed): the “KD fold stronger than that for pT141+3S” value in test [2] (ratio of KD values) is 4.6 fold.

IRAK1 1-197 (from UniProt P51617) T141A: the “binding against the reference” value in [5] is “weaker”.

Consider “IRAK1 137-145 (from UniProt P51617) pT141+3D peptide”, for which the fold change (fold weaker KD) in test [6] is 5.

With “Pellino2 FHA domain (amino acids 15–275 of Pellino2) (from UniProt Q9HAT8 15-275) (domain or fragment)”, the Kd in test [7] came out at 820 nM.

For the molecule fluorescein-YSSAS[pT]FLIP-NH2 (also: fluorescein: FITC or 5,6-FAM) [pT141+3I peptide (IRAK1pT141 with isoleucine at position +3)], the binding result in test [8] was “binds”. Moreover, in test [9], the Kd was 1800 nM.

B1: Pellino2 FHA domain (amino acids 15–275 of Pellino2) (domain or fragment)
chain: T2 sequence (Q9HAT8 15-275)
B1 had a fold weaker affinity than for pT141 in test [10] above 100 fold.

As for fluorescein-YSSAS[pT]FLYP-NH2 (also: fluorescein: FITC or 5,6-FAM) [pT141+3Y peptide (IRAK1pT141 with tyrosine at position +3)], in [8], the binding result is on record as “binds”. Besides, the figures for the Kd in test [11] and in test [9] were 180 nM and 770 nM, respectively.
